Results published in ChEMBL document CHEMBL3112444, “Synthesis and anticancer activity of focused compound libraries from the natural product lead, oroidin” (2014).

Columns and labels:
[1] = Cytotoxicity against human U87 cells assessed as growth inhibition after 72 hrs by MTT assay; format: functional, U-87MG ATCC; conditions: U-87 MG
How it was run: (§1)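 Cells in logarithmic growth kept in DMEM with 10% FBS, 10 mM sodium bicarbonate, penicillin 100 IU/mL, glutamine 4 mM, at 37 °C under 5% CO2. Plated in duplicate at 2500–4000 cells/well. Compound (30 mM DMSO stock) added 24 h after plating. MTT read at 540 nm after 72 h exposure.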

[2] = Cytotoxicity against mouse SMA cells assessed as growth inhibition after 72 hrs by MTT assay; format: functional; how it was run: as §1
[3] = Cytotoxicity against human SJ-G2 cells assessed as growth inhibition after 72 hrs by MTT assay; format: functional; conditions: SJ-G2, 72 h; how it was run: as §1
[4] = Cytotoxicity against human MIA cells assessed as growth inhibition after 72 hrs by MTT assay; format: functional; how it was run: as §1
[5] = Cytotoxicity against human BE(2)-C cells assessed as growth inhibition after 72 hrs by MTT assay; format: functional; how it was run: as §1
DU-145 [6] = assay: Cytotoxicity against human DU145 cells assessed as growth inhibition after 72 hrs by MTT assay; format: functional; conditions: DU-145, 72 h; how it was run: as §1
[7] = Cytotoxicity against human H460 cells assessed as growth inhibition after 72 hrs by MTT assay; format: functional; conditions: NCI-H460, 72 h; how it was run: as §1
A-431 [8] = assay: Cytotoxicity against human A431 cells assessed as growth inhibition after 72 hrs by MTT assay; format: functional; conditions: A-431, 72 h; how it was run: as §1
A2780 [9] = assay: Cytotoxicity against human A2780 cells assessed as growth inhibition after 72 hrs by MTT assay; format: functional; conditions: A2780, 72 h; how it was run: as §1
MCF7 [10] = assay: Cytotoxicity against human MCF7 cells assessed as growth inhibition after 72 hrs by MTT assay; format: functional; conditions: MCF7, 72 h; how it was run: as §1
SW480 [11] = assay: Cytotoxicity against human SW480 cells assessed as growth inhibition after 72 hrs by MTT assay; format: functional; conditions: SW480, 72 h; how it was run: as §1
HT-29 [12] = assay: Cytotoxicity against human HT-29 cells assessed as growth inhibition after 72 hrs by MTT assay; format: functional; conditions: HT-29, 72 h; how it was run: as §1
[13] = Cytotoxicity against human U87 cells assessed as growth inhibition at 25 uM after 72 hrs by MTT assay relative to control; format: functional, U-87MG ATCC; conditions: U-87 MG, read-out: GI; how it was run: as §1
[14] = Cytotoxicity against mouse SMA cells assessed as growth inhibition at 25 uM after 72 hrs by MTT assay relative to control; format: functional; conditions: read-out: GI; how it was run: as §1
[15] = Cytotoxicity against human MIA cells assessed as growth inhibition at 25 uM after 72 hrs by MTT assay relative to control; format: functional; conditions: read-out: GI; how it was run: as §1
[16] = Cytotoxicity against human SJ-G2 cells assessed as growth inhibition at 25 uM after 72 hrs by MTT assay relative to control; format: functional; conditions: SJ-G2, 72 h, read-out: GI; how it was run: as §1
[17] = Cytotoxicity against human BE(2)-C cells assessed as growth inhibition at 25 uM after 72 hrs by MTT assay relative to control; format: functional; conditions: read-out: GI; how it was run: as §1
DU-145 [18] = assay: Cytotoxicity against human DU145 cells assessed as growth inhibition at 25 uM after 72 hrs by MTT assay relative to control; format: functional; conditions: DU-145, 72 h, read-out: GI; how it was run: as §1
A-431 [19] = assay: Cytotoxicity against human A431 cells assessed as growth inhibition at 25 uM after 72 hrs by MTT assay relative to control; format: functional; conditions: A-431, 72 h, read-out: GI; how it was run: as §1
[20] = Cytotoxicity against human H460 cells assessed as growth inhibition at 25 uM after 72 hrs by MTT assay relative to control; format: functional; conditions: NCI-H460, 72 h, read-out: GI; how it was run: as §1
A2780 [21] = assay: Cytotoxicity against human A2780 cells assessed as growth inhibition at 25 uM after 72 hrs by MTT assay relative to control; format: functional; conditions: A2780, 72 h, read-out: GI; how it was run: as §1
MCF7 [22] = assay: Cytotoxicity against human MCF7 cells assessed as growth inhibition at 25 uM after 72 hrs by MTT assay relative to control; format: functional; conditions: MCF7, 72 h, read-out: GI; how it was run: as §1
SW480 [23] = assay: Cytotoxicity against human SW480 cells assessed as growth inhibition at 25 uM after 72 hrs by MTT assay relative to control; format: functional; conditions: SW480, 72 h, read-out: GI; how it was run: as §1
HT-29 [24] = assay: Cytotoxicity against human HT-29 cells assessed as growth inhibition at 25 uM after 72 hrs by MTT assay relative to control; format: functional; conditions: HT-29, 72 h, read-out: GI; how it was run: as §1

SMILES | GI50 [1] [µM] | GI50 [2] [µM] | GI50 [3] [µM] | GI50 [4] [µM] | GI50 [5] [µM] | GI50 (DU-145 [6]) [µM] | GI50 [7] [µM] | GI50 (A-431 [8]) [µM] | inhibition of growth at 25 µM [13] [%] | inhibition of growth at 25 µM [14] [%] | inhibition of growth at 25 µM [15] [%] | inhibition of growth at 25 µM [16] [%] | inhibition of growth at 25 µM [17] [%] | inhibition of growth at 25 µM (DU-145 [18]) [%] | inhibition of growth at 25 µM (A-431 [19]) [%] | inhibition of growth at 25 µM [20] [%] | inhibition of growth at 25 µM (A2780 [21]) [%] | inhibition of growth at 25 µM (MCF7 [22]) [%] | inhibition of growth at 25 µM (SW480 [23]) [%] | inhibition of growth at 25 µM (HT-29 [24]) [%] | also measured
O=C(NCc1ccc(Cl)cc1)c1cc(Br)c(Br)[nH]1 | 34 | 16 | 28 | 22 | 32 | 27 | 28 | 24 | 30 | 79 | 63 | 42 | 24 | 40 | 37 | 57 | 86 | > 100 | 11 | 95 | GI50 (A2780 [9]): 13 µM; GI50 (MCF7 [10]): 14 µM; GI50 (SW480 [11]): 36 µM; GI50 (HT-29 [12]): 13 µM
Nc1ncc(/C=C/CNC(=O)c2cc(Br)c(Br)[nH]2)[nH]1 [OROIDIN] | > 50 | > 50 | > 50 | > 50 | > 50 | > 50 | > 50 | > 50 | 3 | 15 | 21 | < 0 | 6 | 23 | 6 | 7 | 51 | 27 | 8 | 31 | GI50 (A2780 [9]): 24 µM; GI50 (MCF7 [10]): 42 µM; GI50 (SW480 [11]): > 50 µM; GI50 (HT-29 [12]): > 50 µM
O=C(NCc1ccc(-c2ccccc2)cc1)c1ccc[nH]1 | 11 | 21 | > 50 | 6.5 | 11 | 6.5 | > 50 | 5.8 | 77 | 53 | 74 | 33 | 72 | 87 | 81 | 59 | 58 | 79 | 93 | 78 | GI50 (A2780 [9]): 11 µM; GI50 (MCF7 [10]): 5.7 µM; GI50 (SW480 [11]): 4.3 µM; GI50 (HT-29 [12]): 4.3 µM
O=C(NCC(c1ccccc1)c1ccccc1)c1cc(Br)c(Br)[nH]1 | 36 | 11 | 27 | 18 | 16 | 21 | 18 | 19 | 48 | 80 | 69 | 56 | > 100 | 56 | 56 | 67 | 94 | > 100 | 33 | 82 | GI50 (A2780 [9]): 13 µM; GI50 (MCF7 [10]): 10 µM; GI50 (SW480 [11]): 34 µM; GI50 (HT-29 [12]): 16 µM
O=C(NCc1ccc(Cl)c(Cl)c1)c1cc(Br)c(Br)[nH]1 | 27 | 17 | 18 | 17 | 24 | 20 | 19 | 20 | 55 | 84 | 77 | 70 | 44 | 66 | 57 | 66 | 90 | > 100 | 22 | 77 | GI50 (A2780 [9]): 15 µM; GI50 (MCF7 [10]): 12 µM; GI50 (SW480 [11]): 33 µM; GI50 (HT-29 [12]): 17 µM
O=C(NCc1ccc(-c2ccccc2)cc1)c1cc(Br)c(Br)[nH]1 | > 50 | 17 | > 50 | 3.4 | 4.2 | 2.6 | 21 | 3.7 | 58 | 59 | 82 | 17 | 57 | 64 | 90 | 61 | 66 | 70 | 97 | 78 | GI50 (A2780 [9]): 6.4 µM; GI50 (MCF7 [10]): 3.1 µM; GI50 (SW480 [11]): 2.4 µM; GI50 (HT-29 [12]): 3.4 µM
O=C(NCCCc1ccccc1)c1cc(Br)c(Br)[nH]1 |  |  |  |  |  |  |  |  | < 0 | 45 | 21 | 8 | < 0 | < 0 | 5 | 25 | 48 | 63 | < 0 | 41 | 
O=C(NCc1ccccc1)c1cc(Br)c(Br)[nH]1 | > 50 | 25 | 11 | > 50 | 4.8 | 33 | 35 | 22 | 31 | 61 | 33 | 95 | > 100 | 52 | 56 | 43 | 84 | > 100 | 33 | > 100 | GI50 (A2780 [9]): 14 µM; GI50 (MCF7 [10]): 11 µM; GI50 (SW480 [11]): > 50 µM; GI50 (HT-29 [12]): 4.6 µM
O=C(NCCCCc1ccccc1)c1ccc[nH]1 |  |  |  |  |  |  |  |  | < 0 | 6 | 15 | 8 | < 0 | 10 | 12 | 11 | 13 | 23 | < 0 | 16 | 
O=C(NCCc1c[nH]cn1)c1cc(Br)c(Br)[nH]1 |  |  |  |  |  |  |  |  | 5 | 18 | 20 | 11 | 13 | < 0 | 2 | 35 | 37 | 23 | 12 | 11 | 
O=C(NCc1ccc(Cl)cc1)c1ccc[nH]1 |  |  |  |  |  |  |  |  | 4 | 10 | 1 | < 0 | < 0 | < 0 | < 0 | < 0 | 2 | 10 | 4 | 10 | 
